Source: PubChem BioAssay
Rows were chosen to be rich in hits. Some 1.2% of all compounds tested hit in one or more screens of this group.
NSD2 inh: NSD2 histone methyltransferase inhibitors, primary screen, biochemical, AlphaScreen, single concentration, set 2 | Histone-lysine N-methyltransferase NSD2 (Homo sapiens), O96028 | 310,000 tested, 0.54% active | inhibition, % at 12.5 µM | NSD2 peptide methylation, 120 min; in the data active = inhibition above about 50%
RAD54 branch: inhibitors of human RAD54 branch migration, primary screen, biochemical, fluorescence, single point; RAD54 Holliday junction branch migration, FAM/BHQ fluorescence; inhibition, % at 10.4 µM; 360,000 tested, 0.14% active;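 active = mean normalized replicate activity at least 40 and at least half of replicates scoring 40 or more; inconclusive = only one of the two criteria met; inactive = mean below 40 and under half of replicates reaching 40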;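 note: 0% = median of neutral control wells and 100% = median of positive control wells; inhibitors cause a drop in the FAM fluorescence signal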
Target sequence (Q92698 whole entry, looked up): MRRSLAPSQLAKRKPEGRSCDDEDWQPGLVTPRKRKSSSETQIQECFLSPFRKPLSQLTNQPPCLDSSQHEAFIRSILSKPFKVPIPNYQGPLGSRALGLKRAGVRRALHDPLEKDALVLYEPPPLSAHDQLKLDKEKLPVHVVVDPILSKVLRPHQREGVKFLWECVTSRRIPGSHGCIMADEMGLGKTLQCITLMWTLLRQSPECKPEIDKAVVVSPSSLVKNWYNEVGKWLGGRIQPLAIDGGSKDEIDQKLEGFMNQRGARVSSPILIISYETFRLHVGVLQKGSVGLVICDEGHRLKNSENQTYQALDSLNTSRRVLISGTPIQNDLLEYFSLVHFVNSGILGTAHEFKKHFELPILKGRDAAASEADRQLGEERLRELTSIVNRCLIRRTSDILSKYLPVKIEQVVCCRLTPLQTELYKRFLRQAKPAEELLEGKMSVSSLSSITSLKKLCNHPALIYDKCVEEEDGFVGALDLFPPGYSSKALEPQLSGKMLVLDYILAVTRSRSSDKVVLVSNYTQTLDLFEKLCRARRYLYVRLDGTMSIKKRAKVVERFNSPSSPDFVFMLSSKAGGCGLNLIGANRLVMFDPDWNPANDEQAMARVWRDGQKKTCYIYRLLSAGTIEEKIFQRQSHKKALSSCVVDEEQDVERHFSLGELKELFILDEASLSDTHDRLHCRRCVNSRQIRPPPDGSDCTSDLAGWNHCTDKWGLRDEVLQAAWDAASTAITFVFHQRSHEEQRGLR
FN deposition inh: inhibitors of fibronectin matrix deposition, primary screen, AH1F cells, Alexa488-fibronectin fluorescence, plate reader; AH1F fibroblasts, overnight; inhibition, % at 12.6 µM; 350,000 tested, 0.086% active; AID 743247, 2014;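 active = mean inhibition across replicates of 30% or more, regardless of how many single replicates reach that level; inconclusive = mean under 30% yet at least half of replicates reach 30%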;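 note: positive control wells lacked labelled fibronectin entirely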
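Assay system: AH1F fibroblast monolayer, labelled fibronectin deposition. Amount: 10000 cells per well. Also added: labelled fibronectin 24 nM. Compound: single-point pinned compound. Incubation: cell attachment 1 h, compound and FN exposure overnight. Detection: fluorescence after three HBSS washes, excitation 485 nm, emission 525 nm. Read-out: inhibition of fibronectin deposition signal.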
Glyco luc inh: increase of ERlucT glycosylation luciferase signal, primary screen, N-linked glycosylation inhibitor project, D54 ERlucT cells, luminescence, set 2; D54 ERlucT glycosylation luciferase reporter, 24 h; percent of 100 nM tunicamycin response; reporter increase, % at 12.5 µM; 360,000 tested, 0.23% active; AID 588692, 2011;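 active = mean luciferase reporter signal, scaled so untreated is 0 and the glycosylation-blocking control 100, at or above a set limit in every replicate; inconclusive = mean reaches the limit but not every replicate does; inactive = mean below the limit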;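 note: luciferase carries N-glycosylation sites so blocking glycosylation raises the light; 0% = median of neutral control wells and 100% = median of 100 nM tunicamycin wells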
MLL AF4-AF9 inh: inhibitors of AF4 peptide binding to AF9, primary screen, biochemical, AlphaScreen, biotin-AF4 peptide, FLAG-AF9, single point | Protein AF-9 (Homo sapiens), P42568 | inhibition, % at 10 µM | 350,000 tested, 0.47% active;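 active = every replicate reaching a set inhibition limit, whatever the replicate mean, cut at about 25% in these data; inconclusive = mean inhibition reaches that limit but some replicates miss it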;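 note: 0% = plate neutral control median and 100% = total signal loss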
RAD52 anneal inh: RAD52 DNA annealing inhibitors, primary screen, biochemical, FRET, single point, set 2. DNA repair protein RAD52 homolog (Homo sapiens), P43351. recombinant RAD52 DNA annealing, FRET fluorescence. inhibition, % at 18.7 µM. 360,000 tested, 0.46% active;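 active = every replicate showing at least 50% inhibition; inconclusive = mean inhibition at least 50% but not in every replicate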
Alpha interfer: AlphaScreen signal interference counter-screen, dose response, artefact control, biochemical, cherry-picked samples, luminescence; shares compounds with MLL AF4-AF9 inh; AC50, µM (doses to about 12 µM), for the others: top-dose activity change, negative = inhibition; 530 tested, 45% active; AID 720494, 2013; cut-off not given, nearly all actives have AC50 up to about 14 µM
* marks the source's active call; other numbers are inactive results.

How did O=C(Nc1ccc(F)cc1)N1CCCCN2[C@@H](CO)[C@H](c3ccc(-c4ccccc4F)cc3)[C@@H]2C1 do in these assays?
RAD54 branch: 0.6; MLL AF4-AF9 inh: 3.9; RAD52 anneal inh: 20.0

What do the screens show for `COc1cccc(-c2sc3ccccc3c2-c2ccc(OCCN(C)C)cc2)c1`?
RAD54 branch: -4.8; FN deposition inh: 11.7; Glyco luc inh: -6.1; MLL AF4-AF9 inh: 29.1*; RAD52 anneal inh: 13.6; Alpha interfer: 0.4%

How did CN=c1scc(C)n1/N=C/c1ccc(O)c(O)c1O do in these assays?
NSD2 inh: 25.1; RAD54 branch: 6.9; FN deposition inh: 8.4; Glyco luc inh: -0.8

Results for CS(=O)(=O)N1CCCCN2[C@H](C1)[C@H](c1ccc(C#Cc3ccccn3)cc1)[C@@H]2CO ?
RAD54 branch: 2.9; FN deposition inh: 2.2; MLL AF4-AF9 inh: 32.5*; RAD52 anneal inh: -49.7; Alpha interfer: -15.9%

How did C#CCOCCOCCOCCNc1nc(N2CCN(C(=O)[C@H]([C@@H](C)CC)n3cc(CCCN=C(N)N)nn3)CC2)nc(N2CCN(C(=O)[C@H](CCCCN)n3cc(CCCC)nn3)CC2)n1 do in these assays?
RAD54 branch: -3.5; FN deposition inh: -4.6; Glyco luc inh: 1.4; MLL AF4-AF9 inh: 28.5*; RAD52 anneal inh: -53.7; Alpha interfer: -11.2%

Results for O=C(O)CCCNc1cc(N2CCN(C(=O)c3ccco3)CC2)c2noc3c2c1C(=O)c1ccccc1-3 ?
NSD2 inh: 77.6*; RAD54 branch: -11.1; FN deposition inh: -1.5; Glyco luc inh: 0.3; MLL AF4-AF9 inh: 37.1*; RAD52 anneal inh: inactive; Alpha interfer: -20.5%

What do the screens show for `CCCNC(=O)N1CC(=O)N2[C@H](C1)[C@@H](c1ccc(-c3cccc(C)c3)cc1)[C@@H]2CO`?
MLL AF4-AF9 inh: -10.8; RAD52 anneal inh: -4.8

Results for CN(C)CCCNC(=O)C[C@H]1C=C[C@@H](NS(=O)(=O)c2ccccc2)[C@H](CO)O1 ?
RAD54 branch: -1.1; MLL AF4-AF9 inh: 2.5; RAD52 anneal inh: 5.3

How did Cc1cc(NC(=O)CSCC(=O)NCc2cccc(C(F)(F)F)c2)no1 do in these assays?
NSD2 inh: -0.3; FN deposition inh: 7.4; Glyco luc inh: 0.4; MLL AF4-AF9 inh: -1.1; RAD52 anneal inh: -12.4

Results for C[C@@H]1CN([C@H](C)CO)C(=O)c2cc(NC(=O)Nc3ccc(F)cc3)ccc2O[C@@H]1CN(C)Cc1ccncc1 ?
RAD54 branch: 4.3; MLL AF4-AF9 inh: 0.7; RAD52 anneal inh: 2.8

How did COCC(=O)N1CC2(CN(Cc3ccccc3)C2)c2c([nH]c3cc(OC)ccc23)[C@@H]1CO do in these assays?
MLL AF4-AF9 inh: 1.4; RAD52 anneal inh: 4.9

Results for C[C@H](CO)N1C[C@H](C)[C@@H](CN(C)S(=O)(=O)c2cccs2)Oc2c(NC(=O)Cc3ccccc3)cccc2C1=O ?
RAD54 branch: 2.2; FN deposition inh: -6.6; Glyco luc inh: inconclusive; MLL AF4-AF9 inh: -7.8; RAD52 anneal inh: -4.4

How did CCn1c(=S)[nH]c2sc3c(c2c1=O)CCCC3 do in these assays?
NSD2 inh: 2.4; RAD54 branch: 0.2; FN deposition inh: 4.1; Glyco luc inh: -3.4; MLL AF4-AF9 inh: -5.8; RAD52 anneal inh: -31.3

What do the screens show for `C(=C\c1ccc2ccccc2n1)/c1ccccc1`?
NSD2 inh: 0.6; RAD54 branch: 4.7; FN deposition inh: -12.1; Glyco luc inh: -21.1; MLL AF4-AF9 inh: inconclusive; RAD52 anneal inh: 5.9; Alpha interfer: -21.9%

How did COc1ccc(CN2CCC(N(CCc3ccccc3)Cc3ccccc3)CC2)c(OC)c1 do in these assays?
NSD2 inh: 5.8; RAD54 branch: 7.0; FN deposition inh: 8.6; Glyco luc inh: -5.1; MLL AF4-AF9 inh: 30.1*; RAD52 anneal inh: 46.0; Alpha interfer: -21.5%
